Assays:
Format in all cases: functional
[1] = tested on: NCI-H226; experiment: Growth inhibition of human NCI-H226 cells at 10 uM after 48 hrs by coulter counter analysis; settings: NCI-H226, 48 h, read-out: GI
Procedure, shortened: (§1)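 Single-dose NCI 60-line panel screen of test compounds. Cells grown in RPMI 1640 with 10% FBS. Compounds dissolved in DMSO, then diluted in phosphate buffer saline (final DMSO below 1%). Wells run in duplicate at 6 × 10⁴ cells/ml. Controls held PBS and DMSO at matching dilutions. Incubation 48 h at 37 °C under humidified 5% CO2. Cells diluted tenfold in saline and counted by Coulter counter. Percent growth inhibition taken from mean-graph of treated-cell growth.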

[2] = tested on: MDA-MB-435; experiment: Growth inhibition of human MDA-MB-435 cells at 10 uM after 48 hrs by coulter counter analysis; settings: MDA-MB-435, 48 h, read-out: GI; procedure, shortened: as §1
[3] = tested on: Malme-3M; experiment: Growth inhibition of human MALME-3M cells at 10 uM after 48 hrs by coulter counter analysis; settings: read-out: GI; procedure, shortened: as §1
[4] = tested on: BT-549; experiment: Growth inhibition of human BT549 cells at 10 uM after 48 hrs by coulter counter analysis; settings: BT-549, 48 h, read-out: GI; procedure, shortened: as §1
[5] = tested on: EKVX; experiment: Growth inhibition of human EKVX cells at 10 uM after 48 hrs by coulter counter analysis; settings: read-out: GI; procedure, shortened: as §1
[6] = tested on: OVCAR-5; experiment: Growth inhibition of human OVCAR5 cells at 10 uM after 48 hrs by coulter counter analysis; settings: OVCAR-5, 48 h, read-out: GI; procedure, shortened: as §1
[7] = tested on: SNB-19; experiment: Growth inhibition of human SNB19 cells at 10 uM after 48 hrs by coulter counter analysis; settings: SNB-19, 48 h, read-out: GI; procedure, shortened: as §1
[8] = tested on: IGROV-1; experiment: Growth inhibition of human IGROV1 cells at 10 uM after 48 hrs by coulter counter analysis; settings: IGROV-1, 48 h, read-out: GI; procedure, shortened: as §1
[9] = tested on: SF-268; experiment: Growth inhibition of human SF268 cells at 10 uM after 48 hrs by coulter counter analysis; settings: SF-268, 48 h, read-out: GI; procedure, shortened: as §1
[10] = tested on: SK-MEL-28; experiment: Growth inhibition of human SK-MEL-28 cells at 10 uM after 48 hrs by coulter counter analysis; settings: SK-MEL-28, 48 h, read-out: GI; procedure, shortened: as §1
[11] = tested on: OVCAR-3; experiment: Growth inhibition of human OVCAR3 cells at 10 uM after 48 hrs by coulter counter analysis; settings: OVCAR-3, 48 h, read-out: GI; procedure, shortened: as §1
[12] = tested on: NCI-H522; experiment: Growth inhibition of human NCI-H522 cells at 10 uM after 48 hrs by coulter counter analysis; settings: NCI-H522, 48 h, read-out: GI; procedure, shortened: as §1
[13] = tested on: OVCAR-8; experiment: Growth inhibition of human OVCAR8 cells at 10 uM after 48 hrs by coulter counter analysis; settings: OVCAR-8, 48 h, read-out: GI; procedure, shortened: as §1
[14] = tested on: HOP-62; experiment: Growth inhibition of human HOP62 cells at 10 uM after 48 hrs by coulter counter analysis; settings: HOP-62, 48 h, read-out: GI; procedure, shortened: as §1
[15] = tested on: 786-0; experiment: Growth inhibition of human 786-0 cells at 10 uM after 48 hrs by coulter counter analysis; settings: 786-0, 48 h, read-out: GI; procedure, shortened: as §1
[16] = tested on: SN12C; experiment: Growth inhibition of human SN12C cells at 10 uM after 48 hrs by coulter counter analysis; settings: read-out: GI; procedure, shortened: as §1
[17] = tested on: UACC-257; experiment: Growth inhibition of human UACC257 cells at 10 uM after 48 hrs by coulter counter analysis; settings: UACC-257, 48 h, read-out: GI
Procedure, shortened: (§2)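 Single-dose screen in the NCI 60 cell line panel. Cells grown in RPMI 1640 with 10% FBS. Compounds dissolved in DMSO and diluted in phosphate buffered saline, final DMSO under 1%. Duplicate wells seeded from culture at 6 × 10⁴ cells/ml. Incubated 48 h at 37 °C, humidified, 5% CO2. Cells diluted tenfold in saline and Coulter-counted. Percent growth inhibition computed against PBS/DMSO controls.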

[18] = tested on: LOX IMVI; experiment: Growth inhibition of human LOXIMVI cells at 10 uM after 48 hrs by coulter counter analysis; settings: read-out: GI; procedure, shortened: as §1
[19] = tested on: CAKI-1; experiment: Growth inhibition of human Caki1 cells at 10 uM after 48 hrs by coulter counter analysis; settings: CAKI-1, 48 h, read-out: GI; procedure, shortened: as §1
[20] = tested on: SK-OV-3; experiment: Growth inhibition of human SKOV3 cells at 10 uM after 48 hrs by coulter counter analysis; settings: SK-OV-3, 48 h, read-out: GI; procedure, shortened: as §1
[21] = tested on: MDA-MB-231; experiment: Growth inhibition of human MDA-MB-231 cells at 10 uM after 48 hrs by coulter counter analysis; settings: MDA-MB-231, 48 h, read-out: GI; procedure, shortened: as §1
[22] = tested on: TK-10; experiment: Growth inhibition of human TK10 cells at 10 uM after 48 hrs by coulter counter analysis; settings: TK-10, 48 h, read-out: GI; procedure, shortened: as §2
[23] = tested on: MDA-MB-468; experiment: Growth inhibition of human MDA-MB-468 cells at 10 uM after 48 hrs by coulter counter analysis; settings: MDA-MB-468, 48 h, read-out: GI; procedure, shortened: as §1
[24] = Growth inhibition of human Hs 578T cells at 10 uM after 48 hrs by coulter counter analysis; settings: read-out: GI; procedure, shortened: as §1
[25] = Growth inhibition of human NCI-ADR-RES cells at 10 uM after 48 hrs by coulter counter analysis; settings: read-out: GI; procedure, shortened: as §1
[26] = tested on: COLO 205; experiment: Growth inhibition of human COLO205 cells at 10 uM after 48 hrs by coulter counter analysis; settings: COLO 205, 48 h, read-out: GI; procedure, shortened: as §1

| Structure (SMILES) | inhibition of growth at 10 µM [1] [%] | inhibition of growth at 10 µM [2] [%] | inhibition of growth at 10 µM [3] [%] | inhibition of growth at 10 µM [4] [%] | inhibition of growth at 10 µM [5] [%] | inhibition of growth at 10 µM [6] [%] | inhibition of growth at 10 µM [7] [%] | inhibition of growth at 10 µM [8] [%] | inhibition of growth at 10 µM [9] [%] | inhibition of growth at 10 µM [10] [%] | inhibition of growth at 10 µM [11] [%] | inhibition of growth at 10 µM [12] [%] | inhibition of growth at 10 µM [13] [%] | inhibition of growth at 10 µM [14] [%] | inhibition of growth at 10 µM [15] [%] | inhibition of growth at 10 µM [16] [%] | inhibition of growth at 10 µM [18] [%] | inhibition of growth at 10 µM [19] [%] | inhibition of growth at 10 µM [21] [%] | inhibition of growth at 10 µM [23] [%] | further results |
| --- | --- | --- | --- | --- | --- | --- | --- | --- | --- | --- | --- | --- | --- | --- | --- | --- | --- | --- | --- | --- | --- |
| Cc1csc(NC(=O)C(C)N2CCN(c3ccccc3)CC2)n1 (stereo unspecified) | 11.7 | < 10 | < 10 | < 10 | < 10 | < 10 | < 10 | < 10 | < 10 | < 10 | < 10 | < 10 | < 10 | < 10 | < 10 | < 10 | < 10 | < 10 | < 10 | < 10 | inhibition of growth at 10 µM [17]: < 10%; inhibition of growth at 10 µM [20]: < 10%; inhibition of growth at 10 µM [22]: < 10%; inhibition of growth at 10 µM [24]: < 10%; inhibition of growth at 10 µM [25]: < 10%; inhibition of growth at 10 µM [26]: < 10% |
| Cc1csc(NC(=O)C(C)N2CCN(C)CC2)n1 (stereo unspecified) | < 10 | 11.2 | 17.6 | 13.3 | < 10 | < 10 | < 10 | < 10 | < 10 | < 10 | < 10 | 66.3 | < 10 | 10.9 | < 10 | 11.5 | 46.4 | < 10 | 13.3 | 11.1 | inhibition of growth at 10 µM [17]: < 10%; inhibition of growth at 10 µM [20]: < 10%; inhibition of growth at 10 µM [22]: < 10%; inhibition of growth at 10 µM [24]: < 10%; inhibition of growth at 10 µM [25]: < 10%; inhibition of growth at 10 µM [26]: < 10% |
| CC(C(=O)Nc1nccs1)N1CCN(c2ccccc2)CC1 (stereo unspecified) | < 10 | < 10 | < 10 | < 10 | < 10 | < 10 | < 10 | < 10 | < 10 | < 10 | < 10 | < 10 | < 10 | < 10 | < 10 | < 10 | < 10 | < 10 | < 10 | < 10 | inhibition of growth at 10 µM [17]: < 10%; inhibition of growth at 10 µM [20]: < 10%; inhibition of growth at 10 µM [22]: < 10%; inhibition of growth at 10 µM [24]: < 10%; inhibition of growth at 10 µM [25]: < 10%; inhibition of growth at 10 µM [26]: < 10% |
| CCOC(=O)c1sc(NC(=O)C(C)N(CC)CC)nc1C (stereo unspecified) | < 10 | < 10 | < 10 | < 10 | < 10 | < 10 | < 10 | < 10 | < 10 | < 10 | < 10 | < 10 | < 10 | < 10 | < 10 | < 10 | < 10 | 12 | < 10 | < 10 | inhibition of growth at 10 µM [17]: < 10%; inhibition of growth at 10 µM [20]: < 10%; inhibition of growth at 10 µM [22]: < 10%; inhibition of growth at 10 µM [24]: < 10%; inhibition of growth at 10 µM [25]: < 10%; inhibition of growth at 10 µM [26]: < 10% |
| CCOC(=O)c1sc(NC(=O)C(C)N2CCN(C)CC2)nc1C (stereo unspecified) | < 10 | < 10 | < 10 | < 10 | < 10 | < 10 | < 10 | < 10 | < 10 | < 10 | < 10 | < 10 | < 10 | < 10 | < 10 | < 10 | < 10 | < 10 | < 10 | < 10 | inhibition of growth at 10 µM [17]: < 10%; inhibition of growth at 10 µM [20]: < 10%; inhibition of growth at 10 µM [22]: < 10%; inhibition of growth at 10 µM [24]: < 10%; inhibition of growth at 10 µM [25]: < 10%; inhibition of growth at 10 µM [26]: < 10% |
| O=C(CCN1CCN(c2ccccc2)CC1)Nc1nc(-c2ccccc2)cs1 | 26.6 | 13.4 | < 10 | 26.1 | 24.8 | 18.8 | 10.3 | 33.5 | 22.3 | < 10 | 26.1 | 21.3 | 23.6 | 24.8 | 18.1 | 33.5 | 25.7 | 37.7 | < 10 | 33.4 | inhibition of growth at 10 µM [24]: 14%; inhibition of growth at 10 µM [25]: 34.6%; inhibition of growth at 10 µM [26]: < 10% |
| Cc1cnc(NC(=O)CN2CCN(c3ccccc3)CC2)s1 | < 10 | < 10 | < 10 | < 10 | 12.1 | < 10 | < 10 | < 10 | < 10 | < 10 | < 10 | < 10 | < 10 | < 10 | < 10 | < 10 | < 10 | < 10 | < 10 | < 10 | inhibition of growth at 10 µM [24]: < 10%; inhibition of growth at 10 µM [25]: < 10%; inhibition of growth at 10 µM [26]: < 10% |

Source: ChEMBL document CHEMBL2040727, “Substituted thiazoles VI. Synthesis and antitumor activity of new 2-acetamido- and 2 or 3-propanamido-thiazole analogs” (2012)
